ChEMBL document CHEMBL3808312, “Bioactive Constituents of Glycyrrhiza uralensis (Licorice): Discovery of the Effective Components of a Traditional Herbal Medicine” (J Nat Prod, 2016)

Tests used:
Influenza A virus [1] = test: Antiviral activity against Influenza A virus A/WSN/33(H1N1) infected in MDCK cells at 100 uM preincubated with virus for 15 mins followed by cells addition measured at 36 hrs post infection; type: functional, A/WSN/1933(H1N1)
Method in brief: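 MDCK canine kidney cells grown in DMEM and infected with influenza A/WSN/33 (H1N1). Compounds screened at 100 μM. Oseltamivir phosphate served as the positive control.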

Influenza A virus [2] = test: Antiviral activity against Influenza A virus A/WSN/33(H1N1) infected in dog MDCK cells preincubated with virus for 15 mins followed by cells addition measured at 36 hrs post infection; type: functional, organism-based; conditions: A/WSN/1933(H1N1)

SMILES | Activity (Influenza A virus [1]) | IC50 (Influenza A virus [2]) | inhibition at 100 µM (Influenza A virus [1]; Influenza A virus, A/WSN/1933(H1N1), MDCK)
CC1(C)[C@@H](O[C@@H]2O[C@H](C(=O)O)[C@@H](O)[C@H](O)[C@H]2O[C@@H]2O[C@H](C(=O)O)[C@@H](O)[C@H](O)[C@H]2O)CC[C@]2(C)C3=CC=C4[C@H]5C[C@@](C)(C(=O)O)CC[C@]5(C)CC[C@@]4(C)[C@]3(C)CC[C@@H]12 | 47% | 39.6 µM | 
CC(=O)O[C@@H]1C[C@](C)(C(=O)O)C[C@@H]2C3=CC(=O)[C@@H]4[C@@]5(C)CC[C@H](O[C@@H]6O[C@H](C(=O)O)[C@@H](O)[C@H](O)[C@H]6O[C@@H]6O[C@H](C(=O)O)[C@H](O)[C@H](O)[C@H]6O)C(C)(C)[C@@H]5CC[C@@]4(C)[C@]3(C)CC[C@]21C | 47% | 39.6 µM | 
C[C@]1(C(=O)O)CC[C@@]2(C)CC[C@@]3(C)C(=CC(=O)[C@H]4[C@]5(C)CC[C@@H](O[C@H]6O[C@@H](C(=O)O)[C@H](O)[C@@H](O)[C@@H]6O[C@H]6O[C@@H](C(=O)O)[C@H](O)[C@@H](O)[C@@H]6O)[C@@](C)(CO)[C@H]5CC[C@@]43C)[C@@H]2C1 | 47% | 39.6 µM | 
C[C@]1(C(=O)O)CC[C@]2(C)CC[C@]3(C)C(=CC(=O)[C@@H]4[C@@]5(C)CC[C@H](O[C@@H]6O[C@H](C(=O)O)[C@@H](O)[C@H](O)[C@H]6O[C@@H]6O[C@H](C(=O)O)[C@@H](O)[C@H](O)[C@H]6O)[C@](C)(CO)[C@@H]5CC[C@]43C)[C@H]2C1 | 47% | 39.6 µM | 
CC(C)(O)CCc1c(O)cc2occ(-c3ccc(O)c(O)c3)c(=O)c2c1O | >30% |  | 
CC1(C)[C@@H](O[C@@H]2O[C@H](C(=O)O)[C@@H](O)[C@H](O)[C@H]2O[C@@H]2O[C@H](C(=O)O)[C@@H](O)[C@H](O)[C@H]2O)CC[C@]2(C)[C@H]3C(=O)C=C4[C@H]5C[C@@](C)(CO)C[C@@H](O)[C@]5(C)CC[C@@]4(C)[C@]3(C)CC[C@@H]12 | 47% | 39.6 µM | 
CC1(C)[C@@H](O[C@@H]2O[C@H](C(=O)O)[C@@H](O)[C@H](O[C@@H]3O[C@H](C(=O)O)[C@@H](O)[C@H](O)[C@H]3O)[C@H]2O)CC[C@]2(C)[C@H]3C(=O)C=C4[C@H]5C[C@@](C)(C(=O)O)CC[C@]5(C)CC[C@@]4(C)[C@]3(C)CC[C@@H]12 | 47% | 39.6 µM | 
CC(=O)O[C@H]1C[C@@](C)(C(=O)O)C[C@H]2C3=CC(=O)[C@H]4[C@]5(C)CC[C@@H](O[C@@H]6O[C@H](C(=O)O)[C@@H](O)[C@H](O)[C@H]6O[C@H]6OC[C@H](O)[C@@H](O)[C@@H]6O[C@H]6O[C@H](C)[C@@H](O)[C@H](O)[C@@H]6O)C(C)(C)[C@H]5CC[C@]4(C)[C@@]3(C)CC[C@]12C | 47% | 39.6 µM | 
CC(C)=CCc1c(O)cc(O)c2c(=O)c(-c3ccc(O)c(O)c3)coc12 [GANCAONIN L] |  |  | > 30%
CC(=O)O[C@H]1C[C@@](C)(C(=O)O)C[C@H]2C3=CC(=O)[C@H]4[C@]5(C)CC[C@@H](O[C@@H]6O[C@H](C(=O)O)[C@H](O)[C@H](O)[C@H]6O[C@H]6O[C@@H](CO)[C@H](O)[C@@H](O)[C@@H]6O[C@H]6O[C@H](C)[C@@H](O)[C@H](O)[C@@H]6O)C(C)(C)[C@H]5CC[C@]4(C)[C@@]3(C)CC[C@]12C | 47% | 39.6 µM | 
C[C@@]1(C(=O)O)CC[C@@]2(C)CC[C@@]3(C)C(=CC(=O)[C@H]4[C@]5(C)CC[C@@H](O[C@H]6O[C@@H](C(=O)O)[C@H](O)[C@@H](O)[C@@H]6O[C@H]6O[C@@H](C(=O)O)[C@@H](O)[C@@H](O)[C@@H]6O)[C@@](C)(CO)[C@H]5CC[C@@]43C)[C@@H]2C1 | 47% | 39.6 µM | 
CC1(C)[C@@H](O[C@H]2O[C@H](C(=O)O)[C@@H](O)[C@H](O)[C@H]2O[C@@H]2O[C@H](C(=O)O)[C@@H](O)[C@H](O)[C@H]2O)CC[C@]2(C)[C@H]3C(=O)C=C4[C@@H]5C[C@@](C)(C(=O)O)CC[C@]5(C)CC[C@@]4(C)[C@]3(C)CC[C@@H]12 [GLYCYRRHIZIN] | 47% | 39.6 µM | 
CC(=O)O[C@@H]1C[C@](C)(C=O)C[C@@H]2C3=CC(=O)[C@@H]4[C@@]5(C)CC[C@H](O[C@@H]6O[C@H](C(=O)O)[C@@H](O)[C@H](O)[C@H]6O[C@@H]6O[C@H](C(=O)O)[C@@H](O)[C@H](O)[C@H]6O)C(C)(C)[C@@H]5CC[C@@]4(C)[C@]3(C)CC[C@]21C | 47% | 39.6 µM | 
CC(=O)O[C@@H]1C[C@](C)(C(=O)O)C[C@@H]2C3=CC(=O)[C@@H]4[C@@]5(C)CC[C@H](O[C@@H]6O[C@H](C(=O)O)[C@@H](O)[C@H](O)[C@H]6O[C@@H]6O[C@H](C(=O)O)[C@@H](O)[C@H](O)[C@H]6O)[C@](C)(CO)[C@@H]5CC[C@@]4(C)[C@]3(C)CC[C@]21C | 47% | 39.6 µM | 
CC(=O)O[C@H]1C[C@@](C)(C(=O)O)C[C@H]2C3=CC(=O)[C@H]4[C@]5(C)CC[C@@H](O[C@@H]6O[C@H](C(=O)O)[C@@H](O)[C@H](O)[C@H]6O[C@@H]6O[C@H](CO)[C@H](O)[C@H](O)[C@H]6O)C(C)(C)[C@H]5CC[C@]4(C)[C@@]3(C)CC[C@]12C | 47% | 39.6 µM | 
CC1(C)[C@H]2CC[C@@]3(C)[C@@H](C(=O)C=C4[C@@H]5C[C@]6(C)C[C@@H](COC6=O)[C@@]5(C)CC[C@@]43C)[C@]2(C)CC[C@H]1O[C@H]1O[C@@H](C(=O)O)[C@H](O)[C@@H](O)[C@@H]1O[C@@H]1O[C@H](C(=O)O)[C@H](O)[C@H](O)[C@H]1O | 47% | 39.6 µM | 
CC1(C)[C@@H](O[C@@H]2O[C@H](C(=O)O)[C@@H](O)[C@H](O)[C@H]2O[C@@H]2O[C@H](C(=O)O)[C@@H](O)[C@H](O)[C@H]2O)CC[C@]2(C)[C@H]3C=CC4=C5C[C@@](C)(C(=O)O)CC[C@]5(C)CC[C@@]4(C)[C@]3(C)CC[C@@H]12 | 47% | 39.6 µM | 
CCOC(=O)C1=C[C@@H](OC(CC)CC)[C@H](NC(C)=O)[C@@H](N)C1 [OSELTAMIVIR PHOSPHATE] |  | 45.6 µM | 
CC1(C)[C@@H](O[C@@H]2O[C@H](C(=O)O)[C@@H](O)[C@H](O)[C@H]2O)CC[C@]2(C)[C@H]3C(=O)C=C4[C@H]5C[C@@](C)(C(=O)O)CC[C@]5(C)CC[C@@]4(C)[C@]3(C)CC[C@@H]12 | 47% | 39.6 µM | 
CC(=O)O[C@H]1C[C@@](C)(C(=O)O)C[C@H]2C3=CC(=O)[C@H]4[C@]5(C)CC[C@@H](O[C@@H]6O[C@H](C(=O)O)[C@@H](O)[C@H](O)[C@H]6O[C@H]6O[C@@H](CO)[C@H](O)[C@@H](O)[C@@H]6O[C@H]6O[C@H](C)[C@@H](O)[C@H](O)[C@@H]6O)C(C)(C)[C@H]5CC[C@]4(C)[C@@]3(C)CC[C@]12C | 47% | 39.6 µM | 
CC1(C)[C@@H](O[C@@H]2O[C@H](C(=O)O)[C@@H](O)[C@H](O)[C@H]2O[C@@H]2OC[C@H](O)[C@H](O)[C@H]2O)CC[C@]2(C)[C@H]3C(=O)C=C4[C@H]5C[C@@](C)(C(=O)O)CC[C@]5(C)CC[C@@]4(C)[C@]3(C)CC[C@@H]12 | 47% | 39.6 µM | 
C[C@]1(C(=O)O)CC[C@]2(C)CC[C@]3(C)C(=CC[C@@H]4[C@@]5(C)CC[C@H](O[C@@H]6O[C@H](C(=O)O)[C@@H](O)[C@H](O)[C@H]6O[C@@H]6O[C@H](C(=O)O)[C@@H](O)[C@H](O)[C@H]6O)[C@](C)(CO)[C@@H]5CC[C@]43C)[C@H]2C1 | 47% | 39.6 µM | 
C[C@@H]1O[C@@H](O[C@H]2[C@H](O[C@@H]3[C@@H](O[C@@H]4CC[C@]5(C)[C@H](CC[C@@]6(C)[C@H]5C(=O)C=C5[C@@H]7C[C@]8(C)C[C@@H](COC8=O)[C@@]7(C)CC[C@@]56C)C4(C)C)O[C@@H](C(=O)O)[C@H](O)[C@H]3O)O[C@H](C(=O)O)[C@@H](O)[C@@H]2O)[C@H](O)[C@H](O)[C@H]1O | 47% | 39.6 µM | 
CC(=O)O[C@H]1C[C@@](C)(C(=O)O)C[C@H]2C3=CC(=O)[C@H]4[C@]5(C)CC[C@@H](O[C@@H]6O[C@H](C(=O)O)[C@@H](O)[C@H](O)[C@H]6O[C@H]6O[C@@H](C(=O)O)[C@H](O)[C@@H](O)[C@@H]6O[C@H]6O[C@H](C)[C@@H](O)[C@H](O)[C@@H]6O)C(C)(C)[C@H]5CC[C@]4(C)[C@@]3(C)CC[C@]12C | 47% | 39.6 µM | 
CC1(C)[C@H]2CC[C@@]3(C)[C@@H](C(=O)C=C4[C@@H]5C[C@]6(C)C[C@@H](COC6=O)[C@@]5(C)CC[C@@]43C)[C@]2(C)CC[C@H]1O[C@@H]1O[C@H](C(=O)O)[C@@H](O)[C@H](O)[C@H]1O[C@@H]1O[C@H](C(=O)O)[C@@H](O)[C@H](O)[C@H]1O | 47% | 39.6 µM | 
CC(=O)O[C@@H]1C[C@](C)(C(=O)O)C[C@@H]2C3=CC(=O)[C@@H]4[C@@]5(C)CC[C@H](O[C@H]6O[C@@H](C(=O)O)[C@H](O)[C@@H](O)[C@@H]6O[C@H]6O[C@@H](C(=O)O)[C@H](O)[C@@H](O)[C@@H]6O)C(C)(C)[C@@H]5CC[C@@]4(C)[C@]3(C)CC[C@]21C | 47% | 39.6 µM | 
CC1(C)[C@@H](O[C@@H]2O[C@H](C(=O)O)[C@@H](O)[C@H](O)[C@H]2O[C@@H]2O[C@H](C(=O)O)[C@@H](O)[C@H](O)[C@H]2O)CC[C@]2(C)[C@H]3C(=O)C=C4[C@H]5C[C@@](C)(C=O)CC[C@]5(C)CC[C@@]4(C)[C@]3(C)CC[C@@H]12 | 47% | 39.6 µM | 
